From publication PMC2720252 (Regenerative medicine, 2009)

Experiments:
[1] = system: wounded skin of neonatal mice; test: Detection and distribution of peptide in wounded skin; format: in vivo, mouse; conditions: whole-mount skin, 60 μM, 2 h postwounding, streptavidin (Alexa 594) confocal
Cx43 = test: Quantitative immunolabeling of Cx43 and ZO-1 in wound epidermis; format: in vivo; conditions: adult mouse wound epidermis, 24 h
Summary of the method: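 Paired peptide-treated and control wounds were taken from the same five adult mice. Peptide was given at 60 μM in 20% pluronic gel. Sections taken 24 h after injury were labelled with Cx43 and ZO-1 antibodies plus DAPI and imaged by laser scanning confocal microscopy. Epidermal Cx43 particle size, numerical density and total immunolabelled area were quantified.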

[2] = system: neutrophils at 2 mm excisional wounds on neonatal mice; test: Whole-mount myeloperoxidase neutrophil density assay in neonatal wounds; format: in vivo, mouse; conditions: 48 h postwounding
Summary of the method: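 Two-day-old pups were sedated by hypothermia and given bilateral 2 mm punch wounds at least 1 cm apart; one wound per mouse received 60 μM peptide and the other vehicle. For the 48 h harvest, treatment was repeated at 24 h. Myeloperoxidase-positive cells were grid-counted blind. Analysis used Wilcoxon matched-pairs test.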

[3] = system: neutrophils at adult mouse excisional skin injuries; test: Neutrophil counts in H&E sections of adult excisional wounds; format: in vivo; conditions: 24 h and 4 days, three treatment and three control wounds, p < 0.01-0.001
[4] = system: healed excisional wounds of adult mice; test: Tensile testing to failure of skin strips with healed wounds; format: in vivo, mouse; conditions: 3 months postwounding
[5] = system: Cx43-expressing HeLa cells; conditions: cited from earlier work
[6] = system: 5 mm excisional wounds on adult CD-1 mice; test: Full-thickness 5 mm excisional wound closure in adult mice; format: in vivo, mouse
Summary of the method: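 Adult CD-1 mice received 5 mm full-thickness excisional wounds treated with 20% pluronic gel alone (n = 102) or with 60 μM peptide (n = 95). Gel was applied at wounding and again 24 h later. Wounds were imaged under anaesthesia at 1, 4, 7 and 10 days, and area was measured blind to treatment. There were nine independent experiments with 8–16 animals per group. Analysis used t-test with Bonferroni correction.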

[7] = system: 5 mm excisional wounds on adult CD-1 mice; format: in vivo, mouse; conditions: two blinded observers, vs vehicle
Summary of the method: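 Adult CD-1 mice received full-thickness 5 mm excisional wounds, treated immediately and again at 24 h with 20% pluronic gel with or without 60 μM peptide. Wound images were scored 0–5 by two observers blind to treatment. Redness/swelling was scored at 24 h and 4 days, and appearance/scarring (discoloration, smoothness) at 7 and 10 days. Each wound's score was the mean of both observers. Data came from nine experiments.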

[8] = system: second PDZ domain (PDZ2) of zonula occludens (ZO)-1; conditions: cited from earlier work
[9] = adult mice, 5 mm excisional wound, 10-day time course, vs controls

RQPKIWFPNRRKPWKKRPRPDDLEI [ACT1]
spread of peptide in tissue after application to wound [1]: could be observed in tissues surrounding the wound edges
apically localized ZO-1 staining proximal to wound edge (Cx43): reduction appeared to be more pronounced
average size of Cx43 particles (GJs) (Cx43; paired wounds on five mice): significant (p < 0.05) overall increase
numerical density of Cx43 particles (Cx43; paired wounds on five mice): significantly (p < 0.05) reduced
localisation of neutrophils at wound [2]: frequently sequestered in blood vessels
neutrophil density [3]: significant decreases
overall appearance of healed wounds [4]: improvement in overall appearance of the healed wounds is maintained
Cx43 distribution and levels ([5]; Cx43-expressing HeLa cells): redistribution of Cx43 from a detergent-soluble to an insoluble fraction without causing changes in overall levels of the protein
GJ aggregate size and number ([5]; Cx43-expressing HeLa cells): increase in the size and decrease in the number of GJ aggregates
subcellular targeting of peptide ([5]; HeLa cells): Cytoplasmic targeting
healed appearance (qualitative) [6, 9]: less discolored appearance
swelling / inflammation of wound (qualitative) [6, 9]: less swollen and inflamed
experiments with significantly accelerated closure rate ([6]; nine independent experiments, 8-16 animals per group): eight of the nine experiments
scarring/overall appearance score (0-5) ([7]; 7 and 10 days postwounding): significantly improved
wound redness score (0-5) ([7]; 24 h and 4 days postwounding): significantly decreased
effect on Cx43-ZO-1 interaction [8]: competitively inhibiting the interaction of endogenous Cx43 molecules with ZO-1
